Reference: ChEMBL document CHEMBL4715795, “Urolinin: The First Linear Peptidic Urotensin-II Receptor Agonist” (J Med Chem, 2016)
Calls of active or inactive are those of the source. The rule behind the calls is not given here. Numbered stars: 1 amine (or outer) side, 2 acyl side, 3 side chain; on linkers, the order of the positions; unused ones are H or OH. Bridge positions count the residues as written; N and C are the ends. Square brackets hold non-standard residues; d marks the D form. Peptide text beside a SMILES is read from it. ξ: configuration not given here. Tyr(3-NO2) = N[C@@H](Cc1ccc(O)c([N+](=O)[O-])c1)C(=O)O; X1 = O=C([C@H](Cc1ccc(O)c(S(=O)(=O)O)c1)N[*:1])[*:2]; 2Nal = N[C@@H](Cc1ccc2ccccc2c1)C(=O)O; ξ2Nal = NC(Cc1ccc2ccccc2c1)C(=O)O

Assays:
Urotensin-2 receptor [1] = target: T1, Urotensin-2 receptor (Homo sapiens, UniProt Q9UKP6); assay: Agonist activity at human U-IIR expressed in HEK293-A cells by Fluo4-AM dye based intracellular calcium mobilization assay; type: functional, cell-based
T1 sequence (Q9UKP6 whole entry): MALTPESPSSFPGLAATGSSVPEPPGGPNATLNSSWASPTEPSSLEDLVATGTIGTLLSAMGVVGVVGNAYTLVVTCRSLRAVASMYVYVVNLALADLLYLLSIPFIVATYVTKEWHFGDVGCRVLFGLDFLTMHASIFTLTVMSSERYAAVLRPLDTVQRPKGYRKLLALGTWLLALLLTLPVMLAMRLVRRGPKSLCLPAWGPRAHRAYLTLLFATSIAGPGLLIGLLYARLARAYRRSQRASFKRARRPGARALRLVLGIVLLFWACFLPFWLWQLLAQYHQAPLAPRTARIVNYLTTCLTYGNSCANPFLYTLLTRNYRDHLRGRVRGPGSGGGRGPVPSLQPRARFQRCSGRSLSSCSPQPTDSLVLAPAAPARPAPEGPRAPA

[2] = Half life in 25% human serum by RP-HPLC analysis; type: ADME, cell-free
Method in brief: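 Peptide at 50 μg/mL final in RPMI with 25% (v/v) human serum, pre-equilibrated at 37 °C. Samples taken at set times into 6% TCA, iced 15 min, spun at 18000g. Supernatant run on C18 RP-HPLC, 25–80% acetonitrile gradient over 15 min at 30 °C, absorbance at 214 and 280 nm.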

Urotensin-2 receptor [3] = target: T1, Urotensin-2 receptor; assay: Displacement of [125I-Tyr9]-U-II from human U-IIR expressed in HEK293-A cells incubated for 30 mins by gamma counting based competition radioligand binding assay; type: cell-based
VSMC [4] = assay: Agonist activity at U-IIR in pig aorta VSMC assessed as increase of ERK1/2 phosphorylation at 500 nM incubated for 15 mins by Western blot analysis relative to control; conditions: Sus scrofa, filed as agonist
Method in brief: (§1)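 Primary smooth muscle cells from aortas of 4–6-month-old domestic pigs, grown from minced-tissue explants and used at passages 5–10. Cells were grown to 80% confluence, then exposed to peptide at 5 or 500 nM in 0.1% FCS/DMEM for 15 min. Lysates were taken in Tris/SDS buffer and probed on Western blot for phospho-ERK1/2 (Thr202/Tyr204). Signal was normalized to total ERK1/2 and to the untreated control. n = 2–4 independent experiments, each with 3–6 replicates.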

VSMC [5] = assay: Agonist activity at U-IIR in pig aorta VSMC assessed as increase of ERK1/2 phosphorylation at 5 nM incubated for 15 mins by Western blot analysis relative to control; conditions: Sus scrofa; method in brief: as §1
VSMC [6] = assay: Agonist activity at U-IIR in pig aorta VSMC assessed as increase of ERK1/2 phosphorylation incubated for 15 mins by Western blot analysis relative to control; conditions: Sus scrofa, filed as agonist; method in brief: as §1

H-TWWKYC-NH2 gave an EC50 (Urotensin-2 receptor [1]) of 103 nM.
In the case of NCCCC[C@H](NC(=O)[C@@H](N)Cc1c[nH]c2ccccc12)C(=O)N[C@@H](Cc1ccc(O)cc1)C(N)=O (H-Trp-Lys-Tyr-NH2), the EC50 (Urotensin-2 receptor [1]) is reported as > 10000 nM.
In the case of CC(C)[C@H](NC(=O)[C@@H]1CSSC[C@H](N)C(=O)N[C@@H](Cc2ccccc2)C(=O)N[C@@H](Cc2c[nH]c3ccccc23)C(=O)N[C@@H](CCCCN)C(=O)N[C@@H](Cc2ccc(O)cc2)C(=O)N1)C(N)=O (H-CFWKYCV-NH2; disulfide 1-6), the EC50 (Urotensin-2 receptor [1]) is reported as 0.83 nM.
CC(C)[C@H](NC(=O)[C@@H]1CSSC[C@H](NC(=O)[C@@H](N)CC(=O)O)C(=O)N[C@@H](Cc2ccccc2)C(=O)N[C@@H](Cc2c[nH]c3ccccc23)C(=O)N[C@@H](CCCCN)C(=O)N[C@@H](Cc2ccc(O)cc2)C(=O)N1)C(N)=O (H-DCFWKYCV-NH2; disulfide 2-7) gave an EC50 (Urotensin-2 receptor [1]) of 0.45 nM, a half-life [2] of 372 min and an IC50 (Urotensin-2 receptor [3]) of 0.9 nM.
For H-NWWKYE-NH2, the EC50 (Urotensin-2 receptor [1]) was 65.6 nM.
Molecule H-FWKYC-NH2 has an EC50 (Urotensin-2 receptor [1]) of 141 nM.
Molecule H-DVFWKYCV-NH2 has an EC50 (Urotensin-2 receptor [1]) of 32.6 nM, a half-life [2] of 19 min and an IC50 (Urotensin-2 receptor [3]) of 300 nM.
NCCCC[C@@H]1NC(=O)[C@H](Cc2c[nH]c3ccccc23)NC(=O)[C@H](Cc2ccccc2)NC(=O)[C@@H](N)CSSC[C@@H](C(N)=O)NC(=O)[C@H](Cc2ccc(O)cc2)NC1=O (H-CFWKYC-NH2; disulfide 1-6) gave an EC50 (Urotensin-2 receptor [1]) of 3.8 nM.
In the case of NCCCC[C@H](NC(=O)[C@H](Cc1c[nH]c2ccccc12)NC(=O)[C@H](Cc1ccc2ccccc2c1)NC(=O)[C@@H](N)CC(N)=O)C(=O)N[C@@H](Cc1ccc(O)c([N+](=O)[O-])c1)C(=O)N[C@@H](CS)C(N)=O (H-N[2Nal]WK[Tyr(3-NO2)]C-NH2), the EC50 (Urotensin-2 receptor [1]) is reported as 8.13 nM, the half-life [2] is reported as 37 min and the IC50 (Urotensin-2 receptor [3]) is reported as 430 nM.
With NCCCC[C@H](NC(=O)[C@H](Cc1c[nH]c2ccccc12)NC(=O)[C@H](Cc1c[nH]c2ccccc12)NC(=O)[C@@H](N)CC(N)=O)C(=O)N[C@@H](Cc1ccc(O)c(S(=O)(=O)O)c1)C(=O)N[C@@H](CS)C(N)=O (H-NWWK[X1]C-NH2) the EC50 (Urotensin-2 receptor [1]) was 330 nM, the half-life [2] was 11 min and the IC50 (Urotensin-2 receptor [3]) was > 10000 nM.
Molecule H-DNFWKYCV-NH2 has an EC50 (Urotensin-2 receptor [1]) of 155 nM.
H-CFWKY-NH2 showed an EC50 (Urotensin-2 receptor [1]) of 201 nM.
Work on CC(C)[C@H](NC(=O)[C@@H]1CSSC[C@H](NC(=O)[C@@H](N)CCC(N)=O)C(=O)N[C@@H](Cc2ccccc2)C(=O)N[C@@H](Cc2c[nH]c3ccccc23)C(=O)N[C@@H](CCCCN)C(=O)N[C@@H](Cc2ccc(O)cc2)C(=O)N1)C(N)=O (H-QCFWKYCV-NH2; disulfide 2-7) yielded an EC50 (Urotensin-2 receptor [1]) of 1.99 nM.
In the case of CCC(NC(=O)[C@H](Cc1ccc(O)cc1)NC(=O)[C@H](CCCCN)NC(=O)[C@H](Cc1c[nH]c2ccccc12)NC(=O)[C@H](Cc1c[nH]c2ccccc12)NC(=O)[C@H](N)CC(N)=O)C(N)=O (some centres undefined), the EC50 (Urotensin-2 receptor [1]) is reported as 23 nM, the half-life [2] is reported as 3120 min and the IC50 (Urotensin-2 receptor [3]) is reported as 4830 nM. The fold change (FC) (VSMC [4]) was 1.9, the Activity (VSMC [5]) was “inactive” and the Activity (VSMC [6]) was “Dose-dependent effect”.
With NCCCC[C@H](NC(=O)[C@H](Cc1c[nH]c2ccccc12)NC(=O)[C@@H](N)Cc1ccccc1)C(N)=O (H-Phe-Trp-Lys-NH2) the EC50 (Urotensin-2 receptor [1]) was > 10000 nM.
H-NWWKYC-NH2 showed an EC50 (Urotensin-2 receptor [1]) of 10 nM, a half-life [2] of 19 min and an IC50 (Urotensin-2 receptor [3]) of 1550 nM.
H-NWWKYT-NH2 showed an EC50 (Urotensin-2 receptor [1]) of 143 nM.
In the case of CCC(NC(=O)[C@H](Cc1ccc(O)cc1)NC(=O)[C@H](CCCCN)NC(=O)[C@H](Cc1c[nH]c2ccccc12)NC(=O)C(Cc1ccc2ccccc2c1)NC(=O)[C@@H](N)CC(N)=O)C(N)=O (some centres undefined), the EC50 (Urotensin-2 receptor [1]) is reported as 108 nM, the half-life [2] is reported as 34 min and the IC50 (Urotensin-2 receptor [3]) is reported as 7880 nM.
Molecule H-NWWKYD-NH2 has an EC50 (Urotensin-2 receptor [1]) of 50.4 nM.
For NCCCC[C@H](NC(=O)[C@H](Cc1c[nH]c2ccccc12)NC(=O)C(Cc1ccc2ccccc2c1)NC(=O)[C@@H](N)CC(N)=O)C(=O)N[C@@H](Cc1ccc(O)cc1)C(=O)N[C@@H](CS)C(N)=O (some centres undefined) (H-N[ξ2Nal]WKYC-NH2), the EC50 (Urotensin-2 receptor [1]) was 74.9 nM, the half-life [2] was 17 min and the IC50 (Urotensin-2 receptor [3]) was 3060 nM.
Molecule CC(C)[C@H](NC(=O)[C@@H]1CSSC[C@H](NC(=O)[C@@H](N)[C@@H](C)O)C(=O)N[C@@H](Cc2ccccc2)C(=O)N[C@@H](Cc2c[nH]c3ccccc23)C(=O)N[C@@H](CCCCN)C(=O)N[C@@H](Cc2ccc(O)cc2)C(=O)N1)C(N)=O (H-TCFWKYCV-NH2; disulfide 2-7) has an EC50 (Urotensin-2 receptor [1]) of 3.9 nM.
Work on H-QVFWKYCV-NH2 yielded an EC50 (Urotensin-2 receptor [1]) of 9.63 nM.
In the case of CC(C)[C@H](NC(=O)[C@@H]1CSSC[C@H](NC(=O)[C@H](CC(=O)O)NC(=O)[C@@H]2CCCN2C(=O)[C@@H](NC(=O)[C@@H](N)CCC(=O)O)[C@@H](C)O)C(=O)N[C@@H](Cc2ccccc2)C(=O)N[C@@H](Cc2c[nH]c3ccccc23)C(=O)N[C@@H](CCCCN)C(=O)N[C@@H](Cc2ccc(O)cc2)C(=O)N1)C(=O)O, the fold change (FC) (VSMC [4]) is reported as 2.4, the Activity (VSMC [5]) is reported as “inactive” and the Activity (VSMC [6]) is reported as “Dose-dependent effect”.
CC(C)[C@H](NC(=O)[C@@H]1CSSC[C@H](NC(=O)[C@@H](N)Cc2ccccc2)C(=O)N[C@@H](Cc2ccccc2)C(=O)N[C@@H](Cc2c[nH]c3ccccc23)C(=O)N[C@@H](CCCCN)C(=O)N[C@@H](Cc2ccc(O)cc2)C(=O)N1)C(N)=O (H-FCFWKYCV-NH2; disulfide 2-7) showed an EC50 (Urotensin-2 receptor [1]) of 4.8 nM.
With H-TVFWKYCV-NH2 the EC50 (Urotensin-2 receptor [1]) was 11.2 nM.
Molecule CCC(NC(=O)[C@H](Cc1ccc(O)cc1)NC(=O)[C@H](CCCCN)NC(=O)[C@H](Cc1c[nH]c2ccccc12)NC(=O)[C@H](Cc1ccc2ccccc2c1)NC(=O)[C@H](N)CC(N)=O)C(N)=O (some centres undefined) has an EC50 (Urotensin-2 receptor [1]) of 25.5 nM, a half-life [2] of 770 min and an IC50 (Urotensin-2 receptor [3]) of 4890 nM.
NCCCC[C@H](NC(=O)[C@H](Cc1c[nH]c2ccccc12)NC(=O)[C@H](Cc1c[nH]c2ccccc12)NC(=O)[C@@H](N)CC(N)=O)C(=O)N[C@@H](Cc1ccc(O)c([N+](=O)[O-])c1)C(=O)N[C@@H](CS)C(N)=O (H-NWWK[Tyr(3-NO2)]C-NH2) gave an EC50 (Urotensin-2 receptor [1]) of 15.7 nM, a half-life [2] of 23 min and an IC50 (Urotensin-2 receptor [3]) of 163 nM.
Work on H-DHFWKYCV-NH2 yielded an EC50 (Urotensin-2 receptor [1]) of 29.8 nM.
With COc1ccc(C[C@H](NC(=O)[C@H](CCCCN)NC(=O)[C@H](Cc2c[nH]c3ccccc23)NC(=O)[C@H](Cc2c[nH]c3ccccc23)NC(=O)[C@@H](N)CC(N)=O)C(=O)N[C@@H](CS)C(N)=O)cc1 (H-NWWKY(Me)C-NH2) the EC50 (Urotensin-2 receptor [1]) was 10.2 nM, the half-life [2] was 15 min and the IC50 (Urotensin-2 receptor [3]) was 890 nM.
For CCC(NC(=O)[C@H](Cc1ccc(O)c([N+](=O)[O-])c1)NC(=O)[C@H](CCCCN)NC(=O)[C@H](Cc1c[nH]c2ccccc12)NC(=O)[C@H](Cc1c[nH]c2ccccc12)NC(=O)[C@@H](N)CC(N)=O)C(N)=O (some centres undefined), the EC50 (Urotensin-2 receptor [1]) was 3.47 nM, the half-life [2] was 55 min and the IC50 (Urotensin-2 receptor [3]) was 1090 nM.
For NCCCC[C@H](NC(=O)[C@H](Cc1c[nH]c2ccccc12)NC(=O)[C@@H](N)Cc1ccccc1)C(=O)N[C@@H](Cc1ccc(O)cc1)C(N)=O (H-FWKY-NH2), the EC50 (Urotensin-2 receptor [1]) was 179 nM.
With H-NWWKYS-NH2 the EC50 (Urotensin-2 receptor [1]) was 91.5 nM.
In the case of CCC(NC(=O)[C@H](Cc1ccc(O)cc1)NC(=O)[C@H](CCCCN)NC(=O)[C@H](Cc1c[nH]c2ccccc12)NC(=O)[C@H](Cc1c[nH]c2ccccc12)NC(=O)[C@@H](N)CC(N)=O)C(N)=O (some centres undefined), the EC50 (Urotensin-2 receptor [1]) is reported as 60 nM, the half-life [2] is reported as 50 min and the IC50 (Urotensin-2 receptor [3]) is reported as > 10000 nM.
